Results published in article PMC9989235 (Iranian Journal of Medical Sciences, 2023).

Experiments:
[1] = system: selected bacteria strains; experiment: Disc diffusion method, overall statements on the selected bacteria strains; assay type: cell-based; conditions: selected Gram-positive and Gram-negative strains, inhibition zones
Procedure, shortened: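 Clinical isolates from Kirkuk Hospital were cultured on agar in Petri dishes. Test compound was dissolved in DMSO at 60 µg/mL, with DMSO alone tested alongside. Plates were incubated 24 h at 37 °C, pH 7.4±0.2. Inhibition-zone diameter around the disc was scored: − none; + 10–15 mm; ++ 15–20 mm; +++ ≥20 mm.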

Giardia intestinalis = experiment: In vitro bioassay of antigiardial activity; assay type: cell-based; conditions: Giardia duodenalis, read-out: Antigiardial activity, IC50, Giardia intestinalis
[2] = DPPH radical scavenging assay; conditions: mean±SD
Procedure, shortened: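 Test compound in methanol at 50, 75 and 100 was added to 0.005% (w/v) DPPH in methanol. Incubation was 45 min at room temperature, with absorbance read at 517 nm against a blank. Inhibition (%) = [(controlA − sampleA)/[…]]×100, where the control held all reagents except the test compound. Triplicate runs; IC50 taken from a fitted line to the plot.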

SMILES | antibacterial activity (in words) [1] | IC50 (Giardia intestinalis) [µM] | DPPH radical scavenging, IC50 ([2]; fitted line to a plot, triplicate) | DPPH radical scavenging, inhibition at 50 µg/mL ([2]; compound concentration 50 µg/mL, 45 min, 517 nm) [%] | DPPH radical scavenging, inhibition at 75 µg/mL ([2]; compound concentration 75 µg/mL, 45 min, 517 nm) [%] | DPPH radical scavenging, inhibition at 100 µg/mL ([2]; compound concentration 100 µg/mL, 45 min, 517 nm) [%]
Cc1ncc([N+](=O)[O-])n1CCO [Metronidazole] | no antibacterial activity | 3.71 ± 0.27 | ns (No scavenging activity) | – | – | –
O=C1O[C@H]([C@@H](O)CO)C(O)=C1O [Ascorbic acid] | – | – | – | 78.01±0.75 | 81.01±0.85 | 84.21±0.41
